Experiments:
[1] = system: Human immunodeficiency virus 1; test: Antiviral activity against HIV1 3B in MT4 cells assessed as inhibition of virus-induced cytopathic effect by MTT assay; type: functional, organism-based; details: Human immunodeficiency virus 1, 3B
Outline: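 Human lymphocyte MT-4 cultures were infected with HIV-1, and protection from virus-induced cytopathic effect was read by MTT.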

[2] = Cytotoxicity against human MT4 cells by MTT assay; type: cell-based
Outline: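 Human lymphocyte MT-4 cultures were read by MTT in the MT-4/MTT format.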

[3] = target: T1, Human immunodeficiency virus type 1 integrase (Human immunodeficiency virus 1, UniProt Q7ZJM1); test: Inhibition of HIV1 integrase DNA strand transfer activity
[4] = target: T1, Human immunodeficiency virus type 1 integrase; test: Inhibition of HIV1 integrase by overall integration assay
[5] = target: T1, Human immunodeficiency virus type 1 integrase; test: Inhibition of HIV1 integrase 3'-processing activity

T1 sequence (Q7ZJM1 whole entry): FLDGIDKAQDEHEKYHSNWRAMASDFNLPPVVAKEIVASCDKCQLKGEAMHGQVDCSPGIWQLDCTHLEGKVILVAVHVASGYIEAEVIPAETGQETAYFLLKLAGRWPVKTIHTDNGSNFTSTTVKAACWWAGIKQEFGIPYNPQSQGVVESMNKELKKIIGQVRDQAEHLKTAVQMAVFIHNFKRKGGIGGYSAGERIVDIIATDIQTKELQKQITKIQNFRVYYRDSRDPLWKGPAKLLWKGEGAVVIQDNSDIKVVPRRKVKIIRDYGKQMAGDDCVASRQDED

Row | SMILES | IC50 [3] [µM] | IC50 [4] [µM] | IC50 [5] [µM] | EC50 [1] [µM] | CC50 [2] [µM]
1 | COc1cc2c(cc1Cc1cccc(Cl)c1F)c(=O)c(C(=O)O)cn2[C@H](CO)C(C)C |  |  |  | 0.00037 | 1.15
2 | O=C(O)c1cn(CCO)c2ccc(Cc3cccc(Cl)c3F)cc2c1=O |  |  |  |  | > 15
3 | O=C(O)c1cn(CCO)c2ccc(Cc3ccc(Cl)cc3Cl)cc2c1=O | 0.2 | 0.07 |  | > 5.3 | 5.3
4 | O=C(O)c1cn(CCO)c2ccc(Oc3ccc(F)c(Cl)c3)cc2c1=O | > 100 | 86.9 | > 100 | > 9.9 | 9.9
5 | O=C(c1ccc2c(c1)c(=O)c(C(=O)O)cn2CCCO)c1ccc(Cl)cc1Cl | > 100 | 73.9 | > 100 | > 17.5 | 17.5
6 | O=C(c1ccc2c(c1)c(=O)c(C(=O)O)cn2CCCCO)c1ccc(Cl)cc1Cl | > 100 | 54.9 | > 100 | > 17 | 17
7 | O=C(O)c1cn(CCO)c2ccc(/C=C/c3ccccc3)cc2c1=O | > 100 | 71.9 |  | > 22.6 | 22.6
8 | CCn1cc(C(=O)O)c(=O)c2c1C(=O)C=C(Nc1cccc(Cl)c1F)C2=O | > 100 | 9.7 | > 100 | > 2.4 | 2.4
9 | O=C(c1ccc2c(c1)c(=O)c(C(=O)O)cn2CCO)c1ccc(Cl)cc1Cl | > 100 | 18.7 | > 100 | > 21.1 | 21.1
10 | CCn1cc(C(=O)O)c(=O)c2c1C(=O)C=C(Sc1ccccc1)C2=O | 1.6 | 4.6 |  | > 30 | 30
11 | O=C(Nc1ccc2c(c1)c(=O)c(C(=O)O)cn2CCO)c1ccccc1 | > 100 | > 100 |  | > 220 | 220
12 | CCn1cc(C(=O)O)c(=O)c2cc(Nc3cccc(Cl)c3F)ccc21 | > 100 | 38 | > 100 | > 9.8 | 9.8
13 | CCn1cc(C(=O)O)c(=O)c2c1C(=O)C=CC2=O | 58.7 | 43.7 |  | > 42.8 | 42.8
14 | O=C(O)c1cn(CCO)c2ccc(Sc3ccccc3)cc2c1=O | 18.5 | 4.8 |  | > 22.7 | 22.7
15 | O=C(O)c1cn(CCCCO)c2ccc(Cc3ccc(Cl)cc3Cl)cc2c1=O | 0.6 | 0.05 | 16.6 | > 4.2 | 4.2

Further lines, with some results ahead:

Row | IC50 [3] [µM] | IC50 [4] [µM] | IC50 [5] [µM] | SMILES | EC50 [1] [µM] | CC50 [2] [µM]
16 | > 100 | > 100 |  | O=C(O)c1cn(CCO)c2ccc(-c3ccccc3)cc2c1=O | > 44.9 | 44.9
17 | 1.3 | 0.9 |  | O=C(O)c1cn(CCCO)c2ccc(Cc3ccc(Cl)cc3Cl)cc2c1=O | > 3.6 | 3.6
18 | > 100 | > 100 |  | O=C(Nc1ccccc1)c1ccc2c(c1)c(=O)c(C(=O)O)cn2CCO | > 224 | 224
19 | 2.1 | 1 |  | CCn1cc(C(=O)O)c(=O)c2c1C(=O)C=C(Nc1ccc(F)c(Cl)c1)C2=O | > 2.2 | 2.2
20 | 24.1 | 10.8 |  | CN(C)CCn1cc(C(=O)O)c(=O)c2cc(Cc3ccc(Cl)cc3Cl)ccc21 | > 5.2 | 5.2
21 | > 100 | > 100 |  | O=C(O)c1cn(CCO)c2ccc(Nc3cccc(Cl)c3F)cc2c1=O | > 27.4 | 27.4
22 | > 100 | 77.6 | > 100 | O=C(O)c1cn(CCO)c2ccc(-c3ccncc3)cc2c1=O | > 138 | 138
23 | 16.5 | 5.6 |  | COCCn1cc(C(=O)O)c(=O)c2cc(Cc3ccc(Cl)cc3Cl)ccc21 | > 4.2 | 4.2

Source: ChEMBL document CHEMBL1156566, “Investigations on the 4-quinolone-3-carboxylic acid motif. 1. Synthesis and structure-activity relationship of a class of human immunodeficiency virus type 1 integrase inhibitors” (J Med Chem, 2008)
